Values after ≈ are worked out from the molar mass of the structure shown.
system: Candida tropicalis; experiment: Antimicrobial activity against Candida tropicalis ATCC 1369 after 24 hrs by broth microdilution assay; format: functional; details: ATCC 1369, 24 h
In short: (§1)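 Broth dilution MIC. Stock is 10 mg compound in 1 mL DMSO, serially diluted in Mueller–Hinton broth for bacteria or Sabouraud liquid medium for yeasts and mould. Tubes are inoculated at 10⁵ cfu/mL and incubated at 37 °C for 24 h. Controls are medium alone and medium with DMSO at matching dilutions. MIC is the lowest concentration giving complete growth inhibition.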

| SMILES | MIC [µg/mL] |
| --- | --- |
| CC(C)c1csc(-c2nnc(-c3ccccc3)o2)n1 | 125 (≈ 461 µM) |
| CC(C)c1csc(-c2nnc(-c3ccc(Cl)cc3)o2)n1 | 125 (≈ 409 µM) |
| CC(=O)N1N=C(c2nc(C(C)C)cs2)OC1(C)c1ccc(Br)cc1 (stereo not given) | 31.2 (≈ 76.5 µM) |
| CC(=O)N1N=C(c2nc(C(C)C)cs2)OC1(C)c1ccc(C)cc1 (stereo not given) | 31.2 (≈ 91 µM) |
| CC(C)c1csc(-c2nnc(-c3ccc(O)cc3)o2)n1 | 125 (≈ 435 µM) |
| CC(C)c1csc(-c2nnc(S)n2/N=C/c2ccc(N(C)C)cc2)n1 | 125 (≈ 336 µM) |
| CC(C)c1csc(-c2nnc3sc(-c4ccc([N+](=O)[O-])cc4)nn23)n1 | 8 (≈ 21.5 µM) |
| Cc1ccc(-c2nn3c(-c4nc(C(C)C)cs4)nnc3s2)cc1 | 125 (≈ 366 µM) |

system: Staphylococcus aureus; experiment: Antimicrobial activity against Staphylococcus aureus ATCC 11632 after 24 hrs by broth microdilution assay; format: functional; details: ATCC 11632, 24 h; in short: as §1

| SMILES | MIC [µg/mL] |
| --- | --- |
| CC(C)c1csc(-c2nnc(-c3ccccc3)o2)n1 | 31.2 (≈ 115 µM) |
| CC(C)c1csc(-c2nnc(-c3ccc(Cl)cc3)o2)n1 | 8 (≈ 26.2 µM) |
| CC(=O)N1N=C(c2nc(C(C)C)cs2)OC1(C)c1ccc(Br)cc1 (stereo not given) | 16 (≈ 39.2 µM) |
| CC(=O)N1N=C(c2nc(C(C)C)cs2)OC1(C)c1ccc(C)cc1 (stereo not given) | 125 (≈ 364 µM) |
| CC(C)c1csc(-c2nnc(-c3ccc(O)cc3)o2)n1 | 62.5 (≈ 218 µM) |
| CC(C)c1csc(-c2nnc(S)n2/N=C/c2ccc(N(C)C)cc2)n1 | 16 (≈ 43 µM) |
| CC(C)c1csc(-c2nnc3sc(-c4ccc([N+](=O)[O-])cc4)nn23)n1 | 125 (≈ 336 µM) |
| Cc1ccc(-c2nn3c(-c4nc(C(C)C)cs4)nnc3s2)cc1 | 125 (≈ 366 µM) |

system: Escherichia coli; experiment: Antimicrobial activity against Escherichia coli ATCC 10536 after 24 hrs by broth microdilution assay; format: functional; details: ATCC 10536, 24 h; in short: as §1

| SMILES | MIC [µg/mL] |
| --- | --- |
| CC(C)c1csc(-c2nnc(-c3ccccc3)o2)n1 | 125 (≈ 461 µM) |
| CC(C)c1csc(-c2nnc(-c3ccc(Cl)cc3)o2)n1 | 125 (≈ 409 µM) |
| CC(=O)N1N=C(c2nc(C(C)C)cs2)OC1(C)c1ccc(Br)cc1 (stereo not given) | 62.5 (≈ 153 µM) |
| CC(=O)N1N=C(c2nc(C(C)C)cs2)OC1(C)c1ccc(C)cc1 (stereo not given) | 16 (≈ 46.6 µM) |
| CC(C)c1csc(-c2nnc(-c3ccc(O)cc3)o2)n1 | 62.5 (≈ 218 µM) |
| CC(C)c1csc(-c2nnc(S)n2/N=C/c2ccc(N(C)C)cc2)n1 | 16 (≈ 43 µM) |
| CC(C)c1csc(-c2nnc3sc(-c4ccc([N+](=O)[O-])cc4)nn23)n1 | 125 (≈ 336 µM) |
| Cc1ccc(-c2nn3c(-c4nc(C(C)C)cs4)nnc3s2)cc1 | 125 (≈ 366 µM) |

system: Pseudomonas aeruginosa; experiment: Antimicrobial activity against Pseudomonas aeruginosa ATCC 10145 after 24 hrs by broth microdilution assay; format: functional; details: ATCC 10145, 24 h; in short: as §1

| SMILES | MIC [µg/mL] |
| --- | --- |
| CC(C)c1csc(-c2nnc(-c3ccccc3)o2)n1 | 62.5 (≈ 230 µM) |
| CC(C)c1csc(-c2nnc(-c3ccc(Cl)cc3)o2)n1 | 125 (≈ 409 µM) |
| CC(=O)N1N=C(c2nc(C(C)C)cs2)OC1(C)c1ccc(Br)cc1 (stereo not given) | 16 (≈ 39.2 µM) |
| CC(=O)N1N=C(c2nc(C(C)C)cs2)OC1(C)c1ccc(C)cc1 (stereo not given) | 125 (≈ 364 µM) |
| CC(C)c1csc(-c2nnc(-c3ccc(O)cc3)o2)n1 | 62.5 (≈ 218 µM) |
| CC(C)c1csc(-c2nnc(S)n2/N=C/c2ccc(N(C)C)cc2)n1 | 16 (≈ 43 µM) |
| CC(C)c1csc(-c2nnc3sc(-c4ccc([N+](=O)[O-])cc4)nn23)n1 | 31.2 (≈ 83.9 µM) |
| Cc1ccc(-c2nn3c(-c4nc(C(C)C)cs4)nnc3s2)cc1 | 62.5 (≈ 183 µM) |

system: Saccharomyces cerevisiae; experiment: Antimicrobial activity against Saccharomyces cerevisiae ATCC 9763 after 24 hrs by broth microdilution assay; format: functional; details: ATCC 9763, 24 h; in short: as §1

| SMILES | MIC [µg/mL] |
| --- | --- |
| CC(C)c1csc(-c2nnc(-c3ccccc3)o2)n1 | 62.5 (≈ 230 µM) |
| CC(C)c1csc(-c2nnc(-c3ccc(Cl)cc3)o2)n1 | 62.5 (≈ 204 µM) |
| CC(=O)N1N=C(c2nc(C(C)C)cs2)OC1(C)c1ccc(Br)cc1 (stereo not given) | 31.2 (≈ 76.5 µM) |
| CC(=O)N1N=C(c2nc(C(C)C)cs2)OC1(C)c1ccc(C)cc1 (stereo not given) | 16 (≈ 46.6 µM) |
| CC(C)c1csc(-c2nnc(-c3ccc(O)cc3)o2)n1 | 62.5 (≈ 218 µM) |
| CC(C)c1csc(-c2nnc(S)n2/N=C/c2ccc(N(C)C)cc2)n1 | 31.2 (≈ 83.9 µM) |
| CC(C)c1csc(-c2nnc3sc(-c4ccc([N+](=O)[O-])cc4)nn23)n1 | 8 (≈ 21.5 µM) |
| Cc1ccc(-c2nn3c(-c4nc(C(C)C)cs4)nnc3s2)cc1 | 250 (≈ 732 µM) |

system: Mycobacterium tuberculosis; experiment: Antimycobacterial activity against Mycobacterium tuberculosis H37Rv after 21 days by broth dilution assay; format: functional; details: 504 h
In short: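 Middlebrook 7H9 broth with 10% albumin-dextrose-catalase and 0.2% glycerol; frozen culture thawed, diluted to 10⁵ cfu/mL and used as inoculum. Compounds taken up in DMSO and diluted twice in broth, 1.3% DMSO final. Incubated at 37 °C. Growth judged by eye against drug-free and inoculum-free controls and isoniazid. MIC is the lowest concentration inhibiting ≥99% of the starting population.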

| SMILES | MIC [µg/mL] |
| --- | --- |
| CC(C)c1csc(-c2nnc(-c3ccccc3)o2)n1 | 31.2 (≈ 115 µM) |
| CC(C)c1csc(-c2nnc(-c3ccc(Cl)cc3)o2)n1 | 4 (≈ 13.1 µM) |
| CC(=O)N1N=C(c2nc(C(C)C)cs2)OC1(C)c1ccc(Br)cc1 (stereo not given) | 125 (≈ 306 µM) |
| CC(=O)N1N=C(c2nc(C(C)C)cs2)OC1(C)c1ccc(C)cc1 (stereo not given) | 31.2 (≈ 91 µM) |
| CC(C)c1csc(-c2nnc(-c3ccc(O)cc3)o2)n1 | 125 (≈ 435 µM) |
| CC(C)c1csc(-c2nnc(S)n2/N=C/c2ccc(N(C)C)cc2)n1 | 125 (≈ 336 µM) |
| CC(C)c1csc(-c2nnc3sc(-c4ccc([N+](=O)[O-])cc4)nn23)n1 | 31.2 (≈ 83.9 µM) |
| Cc1ccc(-c2nn3c(-c4nc(C(C)C)cs4)nnc3s2)cc1 | 31.2 (≈ 91.5 µM) |

system: Bacillus subtilis; experiment: Antimicrobial activity against Bacillus subtilis ATCC 60511 after 24 hrs by broth microdilution assay; format: functional; details: ATCC 60511, 24 h; in short: as §1

| SMILES | MIC [µg/mL] |
| --- | --- |
| CC(C)c1csc(-c2nnc(-c3ccccc3)o2)n1 | 62.5 (≈ 230 µM) |
| CC(C)c1csc(-c2nnc(-c3ccc(Cl)cc3)o2)n1 | 4 (≈ 13.1 µM) |
| CC(=O)N1N=C(c2nc(C(C)C)cs2)OC1(C)c1ccc(Br)cc1 (stereo not given) | 31.2 (≈ 76.5 µM) |
| CC(=O)N1N=C(c2nc(C(C)C)cs2)OC1(C)c1ccc(C)cc1 (stereo not given) | 16 (≈ 46.6 µM) |
| CC(C)c1csc(-c2nnc(-c3ccc(O)cc3)o2)n1 | 31.2 (≈ 109 µM) |
| CC(C)c1csc(-c2nnc(S)n2/N=C/c2ccc(N(C)C)cc2)n1 | 31.2 (≈ 83.9 µM) |
| CC(C)c1csc(-c2nnc3sc(-c4ccc([N+](=O)[O-])cc4)nn23)n1 | 16 (≈ 43 µM) |
| Cc1ccc(-c2nn3c(-c4nc(C(C)C)cs4)nnc3s2)cc1 | 62.5 (≈ 183 µM) |

system: Klebsiella pneumoniae; experiment: Antimicrobial activity against Klebsiella pneumoniae ATCC 10031 after 24 hrs by broth microdilution assay; format: functional; details: ATCC 10031, 24 h; in short: as §1

| SMILES | MIC [µg/mL] |
| --- | --- |
| CC(C)c1csc(-c2nnc(-c3ccccc3)o2)n1 | 250 (≈ 921 µM) |
| CC(C)c1csc(-c2nnc(-c3ccc(Cl)cc3)o2)n1 | 125 (≈ 409 µM) |
| CC(=O)N1N=C(c2nc(C(C)C)cs2)OC1(C)c1ccc(Br)cc1 (stereo not given) | 16 (≈ 39.2 µM) |
| CC(=O)N1N=C(c2nc(C(C)C)cs2)OC1(C)c1ccc(C)cc1 (stereo not given) | 31.2 (≈ 91 µM) |
| CC(C)c1csc(-c2nnc(-c3ccc(O)cc3)o2)n1 | 62.5 (≈ 218 µM) |
| CC(C)c1csc(-c2nnc(S)n2/N=C/c2ccc(N(C)C)cc2)n1 | 16 (≈ 43 µM) |
| CC(C)c1csc(-c2nnc3sc(-c4ccc([N+](=O)[O-])cc4)nn23)n1 | 16 (≈ 43 µM) |
| Cc1ccc(-c2nn3c(-c4nc(C(C)C)cs4)nnc3s2)cc1 | 250 (≈ 732 µM) |

system: Enterococcus faecalis; experiment: Antimicrobial activity against Streptococcus faecalis ATCC 14506 after 24 hrs by broth microdilution assay; format: functional; details: ATCC 14506, 24 h; in short: as §1

| SMILES | MIC [µg/mL] |
| --- | --- |
| CC(C)c1csc(-c2nnc(-c3ccccc3)o2)n1 | 16 (≈ 59 µM) |
| CC(C)c1csc(-c2nnc(-c3ccc(Cl)cc3)o2)n1 | 8 (≈ 26.2 µM) |
| CC(=O)N1N=C(c2nc(C(C)C)cs2)OC1(C)c1ccc(Br)cc1 (stereo not given) | 16 (≈ 39.2 µM) |
| CC(=O)N1N=C(c2nc(C(C)C)cs2)OC1(C)c1ccc(C)cc1 (stereo not given) | 125 (≈ 364 µM) |
| CC(C)c1csc(-c2nnc(-c3ccc(O)cc3)o2)n1 | 62.5 (≈ 218 µM) |
| CC(C)c1csc(-c2nnc(S)n2/N=C/c2ccc(N(C)C)cc2)n1 | 125 (≈ 336 µM) |
| CC(C)c1csc(-c2nnc3sc(-c4ccc([N+](=O)[O-])cc4)nn23)n1 | 125 (≈ 336 µM) |
| Cc1ccc(-c2nn3c(-c4nc(C(C)C)cs4)nnc3s2)cc1 | 125 (≈ 366 µM) |

system: Aspergillus niger; experiment: Antimicrobial activity against Aspergillus niger ATCC 6275 after 24 hrs by broth microdilution assay; format: functional; details: ATCC 6275, 24 h; in short: as §1

| SMILES | MIC [µg/mL] |
| --- | --- |
| CC(C)c1csc(-c2nnc(-c3ccccc3)o2)n1 | 125 (≈ 461 µM) |
| CC(C)c1csc(-c2nnc(-c3ccc(Cl)cc3)o2)n1 | 62.5 (≈ 204 µM) |
| CC(=O)N1N=C(c2nc(C(C)C)cs2)OC1(C)c1ccc(Br)cc1 (stereo not given) | 31.2 (≈ 76.5 µM) |
| CC(=O)N1N=C(c2nc(C(C)C)cs2)OC1(C)c1ccc(C)cc1 (stereo not given) | 31.2 (≈ 91 µM) |
| CC(C)c1csc(-c2nnc(-c3ccc(O)cc3)o2)n1 | 125 (≈ 435 µM) |
| CC(C)c1csc(-c2nnc(S)n2/N=C/c2ccc(N(C)C)cc2)n1 | 16 (≈ 43 µM) |
| CC(C)c1csc(-c2nnc3sc(-c4ccc([N+](=O)[O-])cc4)nn23)n1 | 16 (≈ 43 µM) |
| Cc1ccc(-c2nn3c(-c4nc(C(C)C)cs4)nnc3s2)cc1 | 125 (≈ 366 µM) |

— ChEMBL document CHEMBL1157864, “Synthesis of some novel 2-substituted-5-[isopropylthiazole] clubbed 1,2,4-triazole and 1,3,4-oxadiazoles as potential antimicrobial and antitubercular agents” (Eur J Med Chem, 2010)
